Measured values from ChEMBL document CHEMBL5030505, “Assessment of NR4A Ligands That Directly Bind and Modulate the Orphan Nuclear Receptor Nurr1” (J Med Chem, 2020).
Active and inactive are the calls of the source. The calls are words filed in the database; no cut-off is given here.

Assays:
Format in all cases: cell-based
[1] = tested on: SK-N-BE(2); test: Cytotoxicity against human SKNBE2 cells assessed as reduction in cell viability at 0.244 to 15.63 uM incubated for 18 hrs by Cell titer-glo assay; conditions: dose 0.244-15.63 µM
Outline: (§1)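 Cells seeded at 1.5 million per 10-cm dish. Next day they were replated at 10,000 cells/well and rested 4 h. Ligand or vehicle (water, ethanol or DMSO, by ligand) was added in dose-response format in quadruplicate. After 18 h, viability was read by CellTiter-Glo luminescence. Data are mean ± s.e.m., generally representative of 2 independent experiments. One-way ANOVA versus vehicle.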

[2] = tested on: HEK-293T; test: Cytotoxicity against human HEK293T cells assessed as reduction in cell viability at 0.244 to 15.63 microM incubated for 18 hrs by Cell titer-glo assay; conditions: dose 0.244-15.63 µM; outline: as §1
[3] = tested on: PC-12; test: Cytotoxicity against rat PC-12 cells assessed as reduction in cell viability at 0.244 to 15.63 microM incubated for 18 hrs by Cell titer-glo assay; conditions: pc-12, 18 h, dose 0.244-15.63 µM; outline: as §1
[4] = tested on: SKNBE2; test: Modulation of Gal4-fused VP16 expressed in SKNBE(2) cells co-transfected with UAS repoter gene assessed as decrease in luciferase activity at 0.244 to 15.63 uM incubated for 18 hrs by luciferase reporter gene assay; conditions: Human alphaherpesvirus 2, filed as modulator, dose 0.244-15.63 µM
Outline: (§2)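 Cells in 10-cm dishes were transfected with Gal4-VP16 expression plasmid (2 μg) plus 5xUAS-luciferase reporter (2 μg) for 18 h. They were replated at 10,000 cells/well for 4 h, then given ligand or vehicle (water, ethanol or DMSO) in quadruplicate for 18 h. Luciferase was read with Britelite Plus. Fold change is versus vehicle-treated cells, with one-way ANOVA versus vehicle.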

[5] = tested on: PC-12; test: Modulation of Gal4-fused VP16 expressed in PC12 cells co-transfected with UAS repoter gene assessed as decrease in luciferase activity at 0.244 to 15.63 uM incubated for 18 hrs by luciferase reporter gene assay; conditions: Human alphaherpesvirus 2, filed as modulator, dose 0.244-15.63 µM; outline: as §2
[6] = tested on: HEK293T; test: Modulation of Gal4-fused VP16 expressed in HEK293T cells co-transfected with UAS repoter gene assessed as decrease in luciferase activity at 0.244 to 15.63 uM incubated for 18 hrs by luciferase reporter gene assay; conditions: Human alphaherpesvirus 2, filed as modulator, dose 0.244-15.63 µM; outline: as §2
[7] = target: Nuclear receptor subfamily 4 group A member 2 (Homo sapiens) (UniProt P43354); test: Modulation of full length human Nurr1 expressed in PC12 cells co-transfected with luciferase reporter plasmid harboring NurRE response element assessed as decrease in luciferase activity at 0.244 to 15.63 uM incubated for 18 by luciferase reporter gene assay; conditions: PC-12, filed as modulator, dose 0.244-15.63 µM, time 18.0 hrs
Sequence of Nuclear receptor subfamily 4 group A member 2 (Homo sapiens) (P43354 whole entry): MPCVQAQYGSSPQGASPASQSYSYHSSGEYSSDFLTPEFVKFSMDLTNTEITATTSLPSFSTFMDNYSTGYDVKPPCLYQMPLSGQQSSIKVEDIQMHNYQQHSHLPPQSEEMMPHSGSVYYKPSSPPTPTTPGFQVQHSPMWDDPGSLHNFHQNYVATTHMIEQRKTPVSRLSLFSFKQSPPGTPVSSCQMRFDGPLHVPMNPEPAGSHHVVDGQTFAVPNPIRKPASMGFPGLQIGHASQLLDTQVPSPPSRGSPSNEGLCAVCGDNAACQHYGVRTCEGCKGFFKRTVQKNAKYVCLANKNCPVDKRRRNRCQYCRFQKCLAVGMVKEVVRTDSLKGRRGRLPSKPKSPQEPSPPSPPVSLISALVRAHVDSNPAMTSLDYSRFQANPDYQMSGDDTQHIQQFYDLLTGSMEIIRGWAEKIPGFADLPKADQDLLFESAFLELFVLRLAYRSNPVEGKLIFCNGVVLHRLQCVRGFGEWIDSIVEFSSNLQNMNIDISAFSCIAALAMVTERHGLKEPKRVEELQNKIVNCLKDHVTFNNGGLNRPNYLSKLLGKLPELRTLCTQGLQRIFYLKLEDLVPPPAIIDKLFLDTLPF
Outline: (§3)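 Here PC12 cells (FK-12 medium, 15% horse serum, 2.5% FBS, 37°C, 5% CO2) received full-length Nurr1 (2 μg) without RXRα, plus 3xNBRE- or 3xNurRE-luciferase reporter (6 μg), for 18 h. Cells were replated at 10,000/well for 4 h, then treated with ligand or vehicle in quadruplicate for 18 h. Luciferase luminescence was normalized to vehicle-treated cells. Results are mean ± s.e.m. (n=4) from 2 independent experiments, with one-way ANOVA against vehicle.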

[8] = target: Nuclear receptor subfamily 4 group A member 2 (Homo sapiens) (UniProt P43354); test: Modulation of full length human Nurr1 expressed in SKNBE(2) cells co-transfected with RXRalpha and luciferase reporter plasmid harboring NurRE response element assessed as decrease in luciferase activity at 0.244 to 15.63 uM incubated for 18 by luciferase reporter gene assay; conditions: SKNBE2, filed as modulator, dose 0.244-15.63 µM, time 18.0 hrs
Outline: (§4)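 SK-N-BE(2)-C cells were kept in 1:1 EMEM/F12 with 10% FBS at 37°C and 5% CO2. They were cotransfected with full-length Nurr1 (1 μg), full-length RXRα (1 μg) and 3xNBRE- or 3xNurRE-luc reporter (6 μg) for 18 h, replated at 10,000 cells/well for 4 h, and then treated with ligand or vehicle in quadruplicate for 18 h. The readout was luciferase luminescence as fold over vehicle, reported as mean ± s.e.m. (n=4) from 2 independent experiments, one-way ANOVA.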

[9] = target: Nuclear receptor subfamily 4 group A member 2 (Homo sapiens) (UniProt P43354); test: Modulation of full length human Nurr1 expressed in SKNBE(2) cells co-transfected with RXRalpha and luciferase reporter plasmid harboring NBRE response element assessed as decrease in luciferase activity at 0.244 to 15.63 uM incubated for 18 by luciferase reporter gene assay; conditions: SKNBE2, filed as modulator, dose 0.244-15.63 µM, time 18.0 hrs; outline: as §4
[10] = target: Nuclear receptor subfamily 4 group A member 2 (Homo sapiens) (UniProt P43354); test: Modulation of full length human Nurr1 expressed in SKNBE(2) cells co-transfected with luciferase reporter plasmid harboring NurRE response element assessed as decrease in luciferase activity at 0.244 to 15.63 uM incubated for 18 by luciferase reporter gene assay; conditions: SKNBE2, filed as modulator, dose 0.244-15.63 µM, time 18.0 hrs
[11] = target: Nuclear receptor subfamily 4 group A member 2 (Homo sapiens) (UniProt P43354); test: Modulation of full length human Nurr1 expressed in SKNBE(2) cells co-transfected with luciferase reporter plasmid harboring NBRE response element assessed as decrease in luciferase activity at 0.244 to 15.63 uM incubated for 18 by luciferase reporter gene assay; conditions: SKNBE2, filed as modulator, dose 0.244-15.63 µM, time 18.0 hrs
Outline: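 Transfection of SK-N-BE(2)-C cells (1:1 EMEM/F12, 10% FBS, 37°C, 5% CO2) used full-length Nurr1 alone (2 μg, no RXRα) with 3xNBRE- or 3xNurRE-luciferase reporter (6 μg) for 18 h. Cells were replated at 10,000/well for 4 h, then exposed to ligand or vehicle in quadruplicate for 18 h. Luminescence was expressed as fold over vehicle, as mean ± s.e.m. (n=4) from 2 independent experiments, one-way ANOVA against vehicle.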

[12] = target: Nuclear receptor subfamily 4 group A member 2 (Homo sapiens) (UniProt P43354); test: Modulation of full length human Nurr1 expressed in HEK293T cells co-transfected with RXRalpha and luciferase reporter plasmid harboring NurRE response element assessed as decrease in luciferase activity at 0.244 to 15.63 uM incubated for 18 by luciferase reporter gene assay; conditions: filed as modulator, dose 0.244-15.63 µM, time 18.0 hrs
Outline: (§5)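 Full-length Nurr1 plasmid, alone (2 μg) or 1 μg plus full-length RXRα (1 μg), cotransfected with 3xNBRE- or 3xNurRE-luciferase reporter (6 μg) using Lipofectamine 2000, 18 h. Cells replated at 10,000/well for 4 h. Four ligand concentrations, or vehicle (water, ethanol or DMSO), added in quadruplicate for 18 h. Luciferase read. Fold change vs vehicle, mean ± s.e.m., one-way ANOVA vs vehicle.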

[13] = target: Nuclear receptor subfamily 4 group A member 2 (Homo sapiens) (UniProt P43354); test: Modulation of full length human Nurr1 expressed in HEK293T cells co-transfected with RXRalpha and luciferase reporter plasmid harboring NBRE response element assessed as decrease in luciferase activity at 0.244 to 15.63 uM incubated for 18 by luciferase reporter gene assay; conditions: filed as modulator, dose 0.244-15.63 µM, time 18.0 hrs; outline: as §5
[14] = target: Nuclear receptor subfamily 4 group A member 2 (Homo sapiens) (UniProt P43354); test: Modulation of full length human Nurr1 expressed in HEK293T cells co-transfected with luciferase reporter plasmid harboring NurRE response element assessed as decrease in luciferase activity at 0.244 to 15.63 uM incubated for 18 by luciferase reporter gene assay; conditions: filed as modulator, dose 0.244-15.63 µM, time 18.0 hrs; outline: as §5
[15] = target: Nuclear receptor subfamily 4 group A member 2 (Homo sapiens) (UniProt P43354); test: Modulation of full length human Nurr1 expressed in HEK293T cells co-transfected with luciferase reporter plasmid harboring NBRE response element assessed as decrease in luciferase activity at 0.244 to 15.63 uM incubated for 18 by luciferase reporter gene assay; conditions: filed as modulator, dose 0.244-15.63 µM, time 18.0 hrs; outline: as §5
[16] = target: Nuclear receptor subfamily 4 group A member 2 (Homo sapiens) (UniProt P43354); test: Modulation of full length human Nurr1 expressed in SKNBE(2) cells co-transfected with RXRalpha and luciferase reporter plasmid harboring NBRE response element at 0.244 to 15.63 uM incubated for 18 by luciferase reporter gene assay; conditions: SKNBE2, dose 0.244-15.63 µM; outline: as §4
[17] = target: Nuclear receptor subfamily 4 group A member 2 (Homo sapiens) (UniProt P43354); test: Modulation of full length human Nurr1 expressed in SKNBE(2) cells co-transfected with RXRalpha and luciferase reporter plasmid harboring NurRE response element at 0.244 to 15.63 uM incubated for 18 by luciferase reporter gene assay; conditions: SKNBE2, dose 0.244-15.63 µM, time 18.0 hrs; outline: as §4
[18] = target: Nuclear receptor subfamily 4 group A member 2 (Homo sapiens) (UniProt P43354); test: Modulation of full length human Nurr1 expressed in PC12 cells co-transfected with RXRalpha and luciferase reporter plasmid harboring NBRE response element at 0.244 to 15.63 uM incubated for 18 by luciferase reporter gene assay; conditions: PC-12, dose 0.244-15.63 µM, time 18.0 hrs
Outline: (§6)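 PC12 cells were grown at 37°C and 5% CO2 in […] medium with 15% horse serum and 2.5% FBS. They were transfected with full-length Nurr1 (1 μg) plus full-length RXRα (1 μg) and 3xNBRE- or 3xNurRE-luciferase reporter (6 μg) for 18 h, then replated at 10,000 cells/well for 4 h. Ligand or vehicle (water, ethanol or DMSO) was added in quadruplicate for 18 h. Luminescence was read as fold change over vehicle. Results are mean ± s.e.m., n=4, from 2 independent experiments, analysed by one-way ANOVA against vehicle.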

[19] = target: Nuclear receptor subfamily 4 group A member 2 (Homo sapiens) (UniProt P43354); test: Modulation of full length human Nurr1 expressed in PC12 cells co-transfected with RXRalpha and luciferase reporter plasmid harboring NurRE response element at 0.244 to 15.63 uM incubated for 18 by luciferase reporter gene assay; conditions: PC-12, dose 0.244-15.63 µM, time 18.0 hrs; outline: as §6
[20] = target: Nuclear receptor subfamily 4 group A member 2 (Homo sapiens) (UniProt P43354); test: Modulation of full length human Nurr1 expressed in HEK293T cells co-transfected with RXRalpha and luciferase reporter plasmid harboring NBRE response element at 0.244 to 15.63 uM incubated for 18 by luciferase reporter gene assay; conditions: dose 0.244-15.63 µM, time 18.0 hrs; outline: as §5
[21] = target: Nuclear receptor subfamily 4 group A member 2 (Homo sapiens) (UniProt P43354); test: Modulation of full length human Nurr1 expressed in HEK293T cells co-transfected with RXRalpha and luciferase reporter plasmid harboring NurRE response element at 0.244 to 15.63 uM incubated for 18 by luciferase reporter gene assay; conditions: dose 0.244-15.63 µM, time 18.0 hrs; outline: as §5
[22] = target: Nuclear receptor subfamily 4 group A member 2 (Homo sapiens) (UniProt P43354); test: Modulation of full length human Nurr1 expressed in SKNBE(2) cells co-transfected with luciferase reporter plasmid harboring NurRE response element at 0.244 to 15.63 uM incubated for 18 by luciferase reporter gene assay; conditions: SKNBE2, dose 0.244-15.63 µM, time 18.0 hrs
[23] = target: Nuclear receptor subfamily 4 group A member 2 (Homo sapiens) (UniProt P43354); test: Modulation of full length human Nurr1 expressed in SKNBE(2) cells co-transfected with luciferase reporter plasmid harboring NBRE response element at 0.244 to 15.63 uM incubated for 18 by luciferase reporter gene assay; conditions: SKNBE2, dose 0.244-15.63 µM
[24] = target: Nuclear receptor subfamily 4 group A member 2 (Homo sapiens) (UniProt P43354); test: Modulation of full length human Nurr1 expressed in PC12 cells co-transfected with luciferase reporter plasmid harboring NurRE response element at 0.244 to 15.63 uM incubated for 18 by luciferase reporter gene assay; conditions: PC-12, dose 0.244-15.63 µM; outline: as §3
[25] = target: Nuclear receptor subfamily 4 group A member 2 (Homo sapiens) (UniProt P43354); test: Modulation of full length human Nurr1 expressed in PC12 cells co-transfected with luciferase reporter plasmid harboring NBRE response element at 0.244 to 15.63 uM incubated for 18 by luciferase reporter gene assay; conditions: PC-12, dose 0.244-15.63 µM, time 18.0 hrs; outline: as §3
[26] = target: Nuclear receptor subfamily 4 group A member 2 (Homo sapiens) (UniProt P43354); test: Modulation of full length human Nurr1 expressed in HEK293T cells co-transfected with luciferase reporter plasmid harboring NBRE response element at 0.244 to 15.63 uM incubated for 18 by luciferase reporter gene assay; conditions: dose 0.244-15.63 µM, time 18.0 hrs; outline: as §5
[27] = target: Nuclear receptor subfamily 4 group A member 2 (Homo sapiens) (UniProt P43354); test: Modulation of full length human Nurr1 expressed in HEK293T cells co-transfected with luciferase reporter plasmid harboring NurRE response element at 0.244 to 15.63 uM incubated for 18 by luciferase reporter gene assay; conditions: dose 0.244-15.63 µM, time 18.0 hrs; outline: as §5

C=C1C(=O)O[C@@H]2C[C@@]3(C)CCCC(=C)[C@@H]3C[C@H]12 [ISOALANTOLACTONE]
Activity [1]: Toxic
Activity [2]: Toxic
Activity [3]: Toxic
Activity [4]: Active
Activity [5]: Active
Activity [6]: Active
Activity [7]: Active
Activity [8]: Active
Activity [9]: Active
Activity [10]: Active
Activity [11]: Active
Activity [12]: Active
Activity [13]: Active
Activity [14]: Active
Activity [15]: Active

CCCCCCCC(=O)c1cc(OC)c(OC)c(OC)c1CC(=O)OCC
Activity [1]: Toxic
Activity [2]: Toxic
Activity [3]: Toxic
Activity [4]: Active
Activity [5]: Active
Activity [6]: Active
Activity [16]: inactive
Activity [17]: inactive
Activity [18]: inactive
Activity [19]: inactive
Activity [20]: inactive
Activity [21]: inactive
Activity [22]: inactive
Activity [23]: inactive
Activity [24]: inactive
Activity [25]: inactive
Activity [26]: inactive
Activity [27]: inactive
